Active and inactive are the calls of the source. The calls are words filed in the database; no cut-off is given here.
Legend:
Mus musculus [1] = test: Antiinflammatory activity against carrageenan-induced paw edema in Swiss albino mouse assessed as swelling thickness at 100 mg/kg, po after 90 mins; format: functional
Outline: (§1)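 Oral dosing in 0.5% CMC; vehicle to controls. Then carrageenan (0.5 mg/25 ll, freshly suspended in 154 mM saline) injected into the right hind paw subplantar tissue; saline into the left paw. Right-left footpad thickness difference measured by dial gauge calliper every 90 min over 6 h. Inhibition % is relative to vehicle control. n = 6; mean ± SEM.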

Mus musculus [2] = test: Antiinflammatory activity against carrageenan-induced paw edema in Swiss albino mouse assessed as swelling thickness at 100 mg/kg, po after 180 mins; format: functional; outline: as §1
Mus musculus [3] = test: Antiinflammatory activity against carrageenan-induced paw edema in Swiss albino mouse assessed as swelling thickness at 100 mg/kg, po after 270 mins; format: functional; outline: as §1
Mus musculus [4] = test: Antiinflammatory activity against carrageenan-induced paw edema in Swiss albino mouse assessed as swelling thickness at 100 mg/kg, po after 360 mins; format: functional; outline: as §1
Mus musculus [5] = test: Inhibition of carrageenan-induced paw edema in Swiss albino mouse at 100 mg/kg, po after 90 mins relative to control; format: functional; settings: 1.5 h; outline: as §1
Mus musculus [6] = test: Inhibition of carrageenan-induced paw edema in Swiss albino mouse at 100 mg/kg, po after 180 mins relative to control; format: functional; settings: 3 h; outline: as §1
Mus musculus [7] = test: Inhibition of carrageenan-induced paw edema in Swiss albino mouse at 100 mg/kg, po after 270 mins relative to control; format: functional; settings: 4.5 h; outline: as §1
Mus musculus [8] = test: Inhibition of carrageenan-induced paw edema in Swiss albino mouse at 100 mg/kg, po after 360 mins relative to control; format: functional; settings: 6 h; outline: as §1
Mus musculus [9] = test: Antiinflammatory activity in Swiss albino mouse assessed as inhibition of carrageenan-induced paw edema at 50 mg/kg, po; format: functional
Mus musculus [10] = test: Analgesic activity against p-benzoquinone-induced abdominal constriction in Swiss albino mouse assessed as number of writhings at 25 mg/kg, po; format: functional, Abdomen
Outline: (§2)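 Test samples given orally in 0.5% CMC; vehicle to controls. 60 min later, 2.5% (v/v) p-benzoquinone in distilled water, 0.1 ml/10 g, given i.p. Mice housed singly; writhes counted for 15 min starting 5 min after injection. Activity is % change from vehicle controls. n = 6; mean ± SEM.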

Mus musculus [11] = test: Analgesic activity against p-benzoquinone-induced abdominal constriction in Swiss albino mouse assessed as number of writhings at 50 mg/kg, po; format: functional, Abdomen; outline: as §2
Mus musculus [12] = test: Analgesic activity against p-benzoquinone-induced abdominal constriction in Swiss albino mouse assessed as number of writhings at 100 mg/kg, po; format: functional, Abdomen; outline: as §2
Mus musculus [13] = test: Analgesic activity against p-benzoquinone-induced abdominal constriction in Swiss albino mouse assessed as number of writhings at 200 mg/kg, po; format: functional, Abdomen; outline: as §2
Mus musculus [14] = test: Inhibition of p-benzoquinone-induced writhing in Swiss albino mouse at 25 mg/kg, po relative to control; format: functional
Outline: (§3)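 Mice, n = 6 per group, dosed orally with a suspension in 0.5% sodium CMC. 60 min later, 0.1 ml/10 g of 2.5% […] p-benzoquinone in distilled water given ip. Abdominal writhes counted per animal for 15 min, starting 5 min after injection. Expressed as % change in mean writhing count versus vehicle controls.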

Mus musculus [15] = test: Inhibition of p-benzoquinone-induced writhing in Swiss albino mouse at 50 mg/kg, po relative to control; format: functional; outline: as §3
Mus musculus [16] = test: Inhibition of p-benzoquinone-induced writhing in Swiss albino mouse at 100 mg/kg, po relative to control; format: functional; outline: as §3
Mus musculus [17] = test: Inhibition of p-benzoquinone-induced writhing in Swiss albino mouse at 200 mg/kg, po relative to control; format: functional; outline: as §3
Mus musculus [18] = test: Gastric-ulcerogenic effect in Swiss albino mouse assessed as lesions at 25 mg/kg, po; format: functional, organism-based; parameters: dose 25 mg/kg
Outline: (§4)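 Mice killed under deep ether anesthesia 3 h after the writhing test; the oral dose in 0.5% CMC was the one used in that test. Stomachs removed, opened along the great curvature and examined under a dissecting microscope for lesions or bleeding. Reported as ratio of ulceration; n = 6.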

Mus musculus [19] = test: Gastric-ulcerogenic effect in Swiss albino mouse assessed as lesions at 50 mg/kg, po; format: functional, organism-based; parameters: dose 50 mg/kg; outline: as §4
Mus musculus [20] = test: Gastric-ulcerogenic effect in Swiss albino mouse assessed as lesions at 100 mg/kg, po; format: functional, organism-based; parameters: dose 100 mg/kg; outline: as §4
Mus musculus [21] = test: Antiinflammatory activity against carrageenan-induced paw edema in Swiss albino mouse assessed as swelling thickness at 25 mg/kg, po after 90 mins; format: functional; outline: as §1
Mus musculus [22] = test: Antiinflammatory activity against carrageenan-induced paw edema in Swiss albino mouse assessed as swelling thickness at 25 mg/kg, po after 180 mins; format: functional; outline: as §1
Mus musculus [23] = test: Antiinflammatory activity against carrageenan-induced paw edema in Swiss albino mouse assessed as swelling thickness at 25 mg/kg, po after 270 mins; format: functional; outline: as §1
Mus musculus [24] = test: Antiinflammatory activity against carrageenan-induced paw edema in Swiss albino mouse assessed as swelling thickness at 25 mg/kg, po after 360 mins; format: functional; outline: as §1

In the case of `CCS(=O)(=O)c1nc(-c2ccc(Cl)cc2)n[nH]1`, the Activity (Mus musculus [1]) is reported as 27.2 10^-2mm, the Activity (Mus musculus [2]) is reported as 31 10^-2mm and the Activity (Mus musculus [3]) is reported as 34.5 10^-2mm. For the same molecule, the Activity (Mus musculus [4]) was 35.3 10^-2mm, the inhibition in vivo at 100 mg/kg (Mus musculus [5]) was 39.3% and the inhibition in vivo at 100 mg/kg (Mus musculus [6]) was 39.8%. For the same molecule, the inhibition in vivo at 100 mg/kg (Mus musculus [7]) was 41.3%, the inhibition in vivo at 100 mg/kg (Mus musculus [8]) was 48.7% and the inhibition in vivo at 50 mg/kg (Mus musculus [9]) was 40.2%. It also gave an Activity (Mus musculus [10]) of 37.8, an Activity (Mus musculus [11]) of 20.8 and an Activity (Mus musculus [12]) of 20.4. For the same molecule, the Activity (Mus musculus [13]) was 44.1, the inhibition in vivo at 25 mg/kg (Mus musculus [14]) was 26.5% and the inhibition in vivo at 50 mg/kg (Mus musculus [15]) was 59.5%. The inhibition in vivo at 100 mg/kg (Mus musculus [16]) was 56.9%, the inhibition in vivo at 200 mg/kg (Mus musculus [17]) was 18.5% and the Activity (Mus musculus [18]) was “Active”. The Activity (Mus musculus [19]) was “Active”, the Activity (Mus musculus [20]) was “Active” and the Activity (Mus musculus [21]) was 45.8 10^-2mm. For the same molecule, the Activity (Mus musculus [22]) was 49.6 10^-2mm, the Activity (Mus musculus [23]) was 57.9 10^-2mm and the Activity (Mus musculus [24]) was 61.2 10^-2mm.

From ChEMBL document CHEMBL1142894, “Preparation of 5-aryl-3-alkylthio-l,2,4-triazoles and corresponding sulfones with antiinflammatory-analgesic activity” (Bioorg Med Chem, 2007)
